Reference: ChEMBL document CHEMBL4425135, “Novel C-Ring-Hydroxy-Substituted Controlled Deactivation Cannabinergic Analogues” (J Med Chem, 2016)
Activity calls are given as the source filed them. The calls are words filed in the database; no cut-off is given here.

Experiments:
Cannabinoid receptor 2 [1] = biological target: T1, Cannabinoid receptor 2 (Mus musculus, UniProt P47936); assay: Displacement of [3H]CP55940 from mouse CB2 receptor expressed in HEK293 cell membranes by scintillation counting method
T1 sequence (P47936 whole entry): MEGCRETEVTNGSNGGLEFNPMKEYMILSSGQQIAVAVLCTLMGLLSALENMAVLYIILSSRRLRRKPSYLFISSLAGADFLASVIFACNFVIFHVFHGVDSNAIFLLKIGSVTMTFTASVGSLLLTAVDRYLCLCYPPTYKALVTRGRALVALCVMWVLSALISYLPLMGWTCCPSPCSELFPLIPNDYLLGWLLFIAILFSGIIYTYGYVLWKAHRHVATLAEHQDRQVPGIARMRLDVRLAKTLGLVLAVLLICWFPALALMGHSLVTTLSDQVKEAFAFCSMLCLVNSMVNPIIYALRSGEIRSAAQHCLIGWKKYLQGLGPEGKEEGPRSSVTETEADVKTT
Summary of the method: (§1)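 Competition binding against [3H]CP-55,940 using rat brain membranes (CB1) or membranes of HEK293 cells expressing mouse or human CB2. IC50 from nonlinear regression, converted to Ki. Each experiment run in triplicate; Ki is the mean of three independent experiments.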

Cannabinoid receptor 2 [2] = biological target: T2, Cannabinoid receptor 2 (Homo sapiens, UniProt P34972); assay: Agonist activity at human CB2 receptor expressed in HEK293 cells assessed as decrease in forskolin-stimulated cAMP levels after 30 mins; format: functional, cell-based
T2 sequence (P34972 whole entry): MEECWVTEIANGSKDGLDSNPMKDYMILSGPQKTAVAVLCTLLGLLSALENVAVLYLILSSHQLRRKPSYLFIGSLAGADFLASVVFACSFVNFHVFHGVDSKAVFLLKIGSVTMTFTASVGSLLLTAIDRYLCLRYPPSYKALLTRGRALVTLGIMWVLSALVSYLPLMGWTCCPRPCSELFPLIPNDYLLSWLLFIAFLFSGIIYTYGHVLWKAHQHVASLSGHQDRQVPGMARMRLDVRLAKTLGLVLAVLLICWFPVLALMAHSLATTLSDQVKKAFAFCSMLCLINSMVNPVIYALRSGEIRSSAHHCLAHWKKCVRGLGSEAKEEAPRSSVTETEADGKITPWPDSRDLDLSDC
Summary of the method: (§2)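 Stably transfected HEK293 cells harvested with Versene, washed in HBSS, resuspended in stimulation buffer. Cells exposed to graded compound concentrations in buffer containing forskolin (2 μM final), 30 min at room temperature. cAMP read by TR-FRET (Eu-cAMP tracer plus ULight anti-cAMP antibody, 60 min room temperature). EC50 from nonlinear regression.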

Squirrel monkey [3] = assay: Induction of CB1-related discriminative stimulus effect in squirrel monkey assessed as time required for 50% loss of full effect at 0.001 mg/kg, im; format: functional, organism-based; details: Saimiri sciureus
Summary of the method: (§3)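 Squirrel monkeys trained on two levers to discriminate 0.01 mg/kg im CB1 agonist from vehicle. After im test dosing, sequential sessions began at 15, 30, 60, 120, 240, 480 and 960 min, with some groups also tested at 36 and 48 h. Measured percent responding on the agonist lever (≥90% counted as full substitution) and overall response rate.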

[4] = Half life in mouse plasma assessed as esterase-mediated compound hydrolysis at 200 uM by HPLC method; format: ADME, cell-free
Summary of the method: (§4)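 Compound diluted to 200 μM in mouse or rat plasma and shaken at 37 °C, 100 rpm. Samples taken at timed points, diluted 1:4 in acetonitrile and centrifuged. Supernatant analysed by reversed-phase C18 HPLC, acetonitrile/acidified water gradient, UV detection. 4-Nitrophenyl butyrate run as control in each experiment. Half-life from exponential decay fit.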

Rattus norvegicus [5] = assay: Hypothermic activity in Sprague-Dawley rat assessed as decrease in rectal body temperature at 1 mg/kg, sc measured over 6 hrs; format: functional
Summary of the method: (§5)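 Female Sprague-Dawley rats, 250–350 g, n = 6/group, retested with ≥5 days between sessions. Dosed sc (1.0 mL/kg) in 20% ethanol/20% alkamuls/60% saline diluted with saline. Rectal thermistor at 6 cm depth. Two baselines 15 min apart, then readings every 30 min for 3 h and hourly to 6 h. Change taken from mean baseline.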

Mus musculus [6] = assay: Analgesic activity in CD1 mouse assessed as increase in tail flick latency at 1 mg/kg, ip measured at 180 mins relative to control; format: functional
Summary of the method: (§6)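 Male CD-1 mice, 30–35 g, n = 6, each used once, habituated over three mock sessions at 38 °C. Tail-flick latency in a 52 °C water bath at baseline, then 20, 60, 180 and 360 min after ip dosing (10 mL/kg). Vehicle 2% DMSO/4% Tween-80/4% propylene glycol with saline, freshly prepared. Scored as %MPE.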

Cannabinoid receptor 2 [7] = biological target: T2, Cannabinoid receptor 2; assay: Displacement of [3H]CP55940 from human CB2 receptor expressed in HEK293 cell membranes by scintillation counting method; summary of the method: as §1
Mus musculus [8] = assay: Analgesic activity in CD1 mouse assessed as increase in tail flick latency at 1 mg/kg, ip measured at 360 mins relative to control; format: functional; summary of the method: as §6
Squirrel monkey [9] = assay: Induction of CB1-related discriminative stimulus effect in squirrel monkey at 0.001 mg/kg, im after 1 hr; format: functional, organism-based; details: Saimiri sciureus; summary of the method: as §3
Cannabinoid receptor 1 [10] = biological target: T3, Cannabinoid receptor 1 (Rattus norvegicus, UniProt P20272); assay: Agonist activity at rat CB1 receptor expressed in HEK293 cells assessed as decrease in forskolin-stimulated cAMP levels after 30 mins; format: functional, cell-based; summary of the method: as §2
T3 sequence (P20272 whole entry): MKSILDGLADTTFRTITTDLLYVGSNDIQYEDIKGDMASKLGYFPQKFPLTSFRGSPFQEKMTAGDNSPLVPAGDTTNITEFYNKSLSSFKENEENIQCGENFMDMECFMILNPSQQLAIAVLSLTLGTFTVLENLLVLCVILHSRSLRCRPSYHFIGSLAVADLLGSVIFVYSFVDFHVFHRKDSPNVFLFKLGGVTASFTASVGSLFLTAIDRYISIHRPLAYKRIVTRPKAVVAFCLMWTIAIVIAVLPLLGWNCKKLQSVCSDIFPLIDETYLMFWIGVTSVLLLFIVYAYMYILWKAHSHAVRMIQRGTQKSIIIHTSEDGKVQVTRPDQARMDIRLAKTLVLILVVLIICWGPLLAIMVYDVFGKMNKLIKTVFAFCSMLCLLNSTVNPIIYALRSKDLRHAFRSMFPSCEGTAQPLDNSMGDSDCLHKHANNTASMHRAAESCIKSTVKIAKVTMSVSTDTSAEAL

Rattus norvegicus [11] = assay: Hypothermic activity in Sprague-Dawley rat assessed as time required for decrease in rectal body temperature at 0.01 to 1 mg/kg, sc; format: functional; summary of the method: as §5
Squirrel monkey [12] = assay: Induction of CB1-related discriminative stimulus effect in squirrel monkey at 0.001 mg/kg, im after 4 to 16 hrs; format: functional, organism-based; details: Saimiri sciureus; summary of the method: as §3
[13] = Half life in rat plasma assessed as esterase-mediated compound hydrolysis at 200 uM by HPLC method; format: ADME, cell-free; summary of the method: as §4
Rattus norvegicus [14] = assay: Hypothermic activity in Sprague-Dawley rat assessed as decrease in rectal body temperature at 0.1 mg/kg, sc after 6 hrs; format: functional, organism-based; summary of the method: as §5
Cannabinoid receptor 1 [15] = biological target: T3, Cannabinoid receptor 1; assay: Displacement of [3H]CP55940 from CB1 receptor in rat brain membranes by scintillation counting method; format: cell membranes; summary of the method: as §1
Mus musculus [16] = assay: Analgesic activity in CD1 mouse assessed as increase in tail flick latency at 1 mg/kg, ip measured at 60 mins relative to control; format: functional; summary of the method: as §6
Cannabinoid receptor 2 [17] = biological target: T2, Cannabinoid receptor 2; assay: Agonist activity at human CB2 receptor expressed in HEK293 cells assessed as decrease in forskolin-stimulated cAMP levels at 500 nM after 30 mins relative to CP-55940; format: functional, cell-based
Rattus norvegicus [18] = assay: Hypothermic activity in Sprague-Dawley rat assessed as decrease in rectal body temperature at 0.1 mg/kg, sc measured over 6 hrs; format: functional; summary of the method: as §5
[19] = biological target: Cannabinoid receptor 1 (Rattus norvegicus) (UniProt P20272); assay: Agonist activity at rat CB1 receptor expressed in HEK293 cells assessed as decrease in forskolin-stimulated cAMP levels at 500 nM after 30 mins relative to CP-55940; format: functional, cell-based
Chain of Cannabinoid receptor 1 (Rattus norvegicus) (P20272 whole entry): as above

Rattus norvegicus [20] = assay: Hypothermic activity in sc dosed Sprague-Dawley rat assessed as decrease in rectal body temperature measured over 6 hrs; format: functional; summary of the method: as §5
Squirrel monkey [21] = assay: Effect on response rate in squirrel monkey at 0.001 mg/kg, im; format: functional, organism-based; details: Saimiri sciureus; summary of the method: as §3
Mus musculus [22] = assay: Analgesic activity in CD1 mouse assessed as increase in tail flick latency at 1 mg/kg, ip measured at 20 mins relative to control; format: functional; summary of the method: as §6
Rattus norvegicus [23] = assay: Hypothermic activity in Sprague-Dawley rat assessed as decrease in rectal body temperature at 3 mg/kg, sc measured over 6 hrs; format: functional; summary of the method: as §5
Rattus norvegicus [24] = assay: Hypothermic activity in Sprague-Dawley rat assessed as time required for decrease in rectal body temperature at 0.03 to 3 mg/kg, sc; format: functional; summary of the method: as §5
Squirrel monkey [25] = assay: Induction of CB1-related discriminative stimulus effect in squirrel monkey at 0.003 mg/kg, im measured at 36 hrs; format: functional, organism-based; details: Saimiri sciureus; summary of the method: as §3
Squirrel monkey [26] = assay: Effect on response rate in squirrel monkey at 0.003 mg/kg, im; format: functional, organism-based; details: Saimiri sciureus; summary of the method: as §3
Squirrel monkey [27] = assay: Induction of CB1-related discriminative stimulus effect in squirrel monkey at 0.003 mg/kg, im measured within 15 mins; format: functional, organism-based; details: Saimiri sciureus; summary of the method: as §3
Cannabinoid receptor 1 [28] = biological target: T3, Cannabinoid receptor 1; assay: Binding affinity to rat CB1 receptor
Summary of the method: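 Competition displacement of [3H]CP-55,940 from rat brain membranes (CB1 source). IC50 from nonlinear regression of competition curves, converted to Ki. Each experiment run in triplicate; Ki is the mean of three independent experiments.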

Squirrel monkey [29] = assay: Induction of CB1-related discriminative stimulus effect in squirrel monkey assessed as time required for 50% loss of full effect at 0.003 mg/kg, im; format: functional, organism-based; details: Saimiri sciureus; summary of the method: as §3
Squirrel monkey [30] = assay: Induction of CB1-related discriminative stimulus effect in squirrel monkey at 0.003 mg/kg, im measured after 24 hrs; format: functional, organism-based; details: Saimiri sciureus
Cannabinoid receptor 2 [31] = biological target: T1, Cannabinoid receptor 2; assay: Binding affinity to mouse CB2 receptor; summary of the method: as §1
Rattus norvegicus [32] = assay: Hypothermic activity in Sprague-Dawley rat assessed as time required for decrease in rectal body temperature at 0.1 to 3 mg/kg, sc; format: functional; summary of the method: as §5

## CCCCOC(=O)C(C)(C)c1cc(O)c2c(c1)OC(C)(C)[C@@H]1CC[C@@H](CO)C[C@@H]21
Cannabinoid receptor 2 [1]
  Ki: 0.1 nM
Cannabinoid receptor 2 [2]
  EC50: 0.3 nM
Squirrel monkey [3]
  T1/2: 48 min
[4]
  t1/2: 3.1 min
Rattus norvegicus [5]
  T: 4.7 - 7.2 °C
Mus musculus [6]
  MPE: 97%
Cannabinoid receptor 2 [7]
  Ki: 3.1 nM
Mus musculus [8]
  MPE: 58%
Squirrel monkey [9]
  Activity: Active
Cannabinoid receptor 1 [10]
  EC50: 2.5 nM
Rattus norvegicus [11]
  Time: 1 to 3 h
Squirrel monkey [12]
  Activity: inactive
[13]
  t1/2: 39.2 min
Rattus norvegicus [14]
  Activity: inactive
Cannabinoid receptor 1 [15]
  Ki: 2.4 nM
Mus musculus [16]
  MPE: 96%
Cannabinoid receptor 2 [17]
  Emax: 82%
Rattus norvegicus [18]
  T: >4 °C
[19]
  Emax: 87%
Rattus norvegicus [20]
  Activity: Dose-dependent effect
  ED50: 0.04 mg/kg
Squirrel monkey [21]
  Activity: inactive
Mus musculus [22]
  MPE: 94%

## CC(C)(C(=O)O)c1cc(O)c2c(c1)OC(C)(C)[C@@H]1CC=C(CO)C[C@@H]21
Cannabinoid receptor 2 [1]
  Ki: > 10000 nM
Cannabinoid receptor 1 [15]
  Ki: > 10000 nM

## CCCCOC(=O)C(C)(C)c1cc(O)c2c(c1)OC(C)(C)[C@@H]1CC=C(CO)C[C@@H]21
Rattus norvegicus [23]
  T: 4.7 - 7.2 °C
Cannabinoid receptor 2 [2]
  EC50: 5.7 nM
[4]
  t1/2: 5 min
Cannabinoid receptor 1 [10]
  EC50: 4.6 nM
Rattus norvegicus [24]
  Time: 1 to 3 h
[13]
  t1/2: 39.1 min
Rattus norvegicus [14]
  Activity: inactive
Cannabinoid receptor 2 [17]
  Emax: 83%
Rattus norvegicus [18]
  T: >4 °C
[19]
  Emax: 89%
Rattus norvegicus [20]
  Activity: Dose-dependent effect
  ED50: 0.04 mg/kg

## CC1(C)Oc2cc(CC(=O)O)cc(O)c2[C@@H]2C[C@H](O)CC[C@H]21
Cannabinoid receptor 2 [1]
  Ki: > 10000 nM
Cannabinoid receptor 1 [15]
  Ki: > 10000 nM

## CCCCCCC(C)(C)c1cc(O)c2c(c1)OC(C)(C)[C@@H]1CC=C(CO)C[C@@H]21
Squirrel monkey [25]
  Activity: inactive
Rattus norvegicus [11]
  Time: 1 to 3 h
Squirrel monkey [26]
  Activity: inactive
Squirrel monkey [27]
  Activity: Active
Cannabinoid receptor 1 [28]
  Ki: 0.7 nM
Rattus norvegicus [20]
  ED50: 0.04 mg/kg
Squirrel monkey [29]
  T1/2: 66 min
Squirrel monkey [30]
  Activity: Active
Cannabinoid receptor 2 [31]
  Ki: 0.2 nM

## CCCCOC(=O)Cc1cc(O)c2c(c1)OC(C)(C)[C@@H]1CC[C@@H](O)C[C@@H]21
Cannabinoid receptor 2 [1]
  Ki: 317 nM
Cannabinoid receptor 2 [7]
  Ki: 432 nM
Cannabinoid receptor 1 [15]
  Ki: 238 nM

## CC(C)(C(=O)O)c1cc(O)c2c(c1)OC(C)(C)[C@@H]1CC[C@H](O)C[C@@H]21
Cannabinoid receptor 2 [1]
  Ki: > 10000 nM
Cannabinoid receptor 1 [15]
  Ki: > 10000 nM

## CCCCOC(=O)C(C)(C)c1cc(O)c2c(c1)OC(C)(C)[C@@H]1CC[C@@H](O)C[C@@H]21
Rattus norvegicus [23]
  T: 4.7 - 7.2 °C
Cannabinoid receptor 2 [2]
  EC50: 9 nM
[4]
  t1/2: 2.7 min
Cannabinoid receptor 1 [10]
  EC50: 8.6 nM
[13]
  t1/2: 10.2 min
Cannabinoid receptor 2 [17]
  Emax: 85%
[19]
  Emax: 85%
Rattus norvegicus [32]
  Time: 1 to 3 h
Rattus norvegicus [20]
  Activity: Dose-dependent effect
  ED50: 0.74 mg/kg

## CCCCOC(=O)C(C)(C)c1cc(O)c2c(c1)OC(C)(C)[C@@H]1CC[C@H](O)C[C@@H]21
[4]
  t1/2: 2.8 min
[13]
  t1/2: 5.6 min

## CCCCOC(=O)Cc1cc(O)c2c(c1)OC(C)(C)[C@@H]1CC[C@H](O)C[C@@H]21
Cannabinoid receptor 2 [1]
  Ki: 654 nM
Cannabinoid receptor 2 [7]
  Ki: 733 nM
Cannabinoid receptor 1 [15]
  Ki: 750 nM

## CC(C)(C(=O)O)c1cc(O)c2c(c1)OC(C)(C)[C@@H]1CC[C@@H](CO)C[C@@H]21
Cannabinoid receptor 2 [1]
  Ki: > 10000 nM
Cannabinoid receptor 1 [15]
  Ki: > 10000 nM

## CC(C)(C(=O)O)c1cc(O)c2c(c1)OC(C)(C)[C@@H]1CC[C@@H](O)C[C@@H]21
Cannabinoid receptor 2 [1]
  Ki: > 10000 nM
Cannabinoid receptor 1 [15]
  Ki: > 10000 nM

## CC1(C)Oc2cc(CC(=O)O)cc(O)c2[C@@H]2C[C@@H](O)CC[C@H]21
Cannabinoid receptor 2 [1]
  Ki: > 10000 nM
Cannabinoid receptor 1 [15]
  Ki: > 10000 nM
